Assay results from ChEMBL document CHEMBL5058577, “EUbOPEN Chemogenomics Library 2 (Multiplex)” (2022).

System: U2OS
Test: Multiplex assay against U2OS
Format: toxicity, cell-based
Conditions: human
Method in brief: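 Values for tubulin, mitochondrial-mass and membrane-permeability phenotypes are per cents of cells with healthy nuclei. These cells were identified by CellPathfinder machine-learning gating of live cells that had been stained at seeding with Hoechst33342, BioTracker Green Microtubule Cytoskeleton Dye, MitoTracker Red and Annexin V Alexa Fluor 680 and imaged on a CQ1 microscope at 37°C and 5% CO2 after compound addition. The gating first set Hoechst high-intensity objects apart from normal cells, then split normal cells into healthy, pyknosed or fragmented nuclei, and pyknosed cells into mitotic or apoptotic.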

[1] = 12 h, 1 µM, compound concentration 1 uM, replicate 1
[2] = 12 h, 1 µM, compound concentration 1 uM, replicate 2
[3] = 12 h, 10 µM, compound concentration 10 uM, replicate 1
[4] = 12 h, 10 µM, compound concentration 10 uM, replicate 2
[5] = 24 h, 1 µM, compound concentration 1 uM, replicate 1
[6] = 24 h, 1 µM, compound concentration 1 uM, replicate 2
[7] = 24 h, 10 µM, compound concentration 10 uM, replicate 1
[8] = 24 h, 10 µM, compound concentration 10 uM, replicate 2
[9] = 48 h, 1 µM, compound concentration 1 uM, replicate 1
[10] = 48 h, 1 µM, compound concentration 1 uM, replicate 2
[11] = 48 h, 10 µM, compound concentration 10 uM, replicate 1
[12] = 48 h, 10 µM, compound concentration 10 uM, replicate 2

O=C1COc2nccc(-c3ccccc3F)c2CN1Cc1cc(C(F)(F)F)cc(C(F)(F)F)c1
Population Apoptotic (%) [1]: 52% | Population Fragmented Nuclei (%) [1]: 19% | Population Healthy Nuclei (%) [1]: 72% | Population Hoechst High Intensity Objects (%) [1]: 4% | Population Membrane Permeable-Phenotype (%) [1]: 6% | Population Mitochondria Different-Phenotype (%) [1]: 2% | Population Mitotic Cells (%) [1]: 47% | Population Normal (%) [1]: 95% | Population Pyknosed Nuclei (%) [1]: 8% | Population Tubulin-Different-Phenotype (%) [1]: 4% | Total Cell Count [1]: 252 | Population Apoptotic (%) [2]: 77% | Population Fragmented Nuclei (%) [2]: 23% | Population Healthy Nuclei (%) [2]: 67% | Population Hoechst High Intensity Objects (%) [2]: 2% | Population Membrane Permeable-Phenotype (%) [2]: 15% | Population Mitochondria Different-Phenotype (%) [2]: 9% | Population Mitotic Cells (%) [2]: 22% | Population Normal (%) [2]: 97% | Population Tubulin-Different-Phenotype (%) [2]: 11% | Total Cell Count [2]: 108 | Population Apoptotic (%) [3]: 70% | Population Fragmented Nuclei (%) [3]: 36% | Population Healthy Nuclei (%) [3]: 47% | Population Hoechst High Intensity Objects (%) [3]: 3% | Population Membrane Permeable-Phenotype (%) [3]: 25% | Population Mitochondria Different-Phenotype (%) [3]: 27% | Population Mitotic Cells (%) [3]: 29% | Population Normal (%) [3]: 96% | Population Pyknosed Nuclei (%) [3]: 16% | Population Tubulin-Different-Phenotype (%) [3]: 25% | Total Cell Count [3]: 200 | Population Apoptotic (%) [4]: 100% | Population Fragmented Nuclei (%) [4]: 16% | Population Healthy Nuclei (%) [4]: 76% | Population Hoechst High Intensity Objects (%) [4]: 5% | Population Membrane Permeable-Phenotype (%) [4]: 17% | Population Mitochondria Different-Phenotype (%) [4]: 23% | Population Mitotic Cells (%) [4]: 0% | Population Normal (%) [4]: 94% | Population Pyknosed Nuclei (%) [4]: 7% | Population Tubulin-Different-Phenotype (%) [4]: 13% | Total Cell Count [4]: 112 | Population Apoptotic (%) [5]: 86% | Population Fragmented Nuclei (%) [5]: 17% | Population Healthy Nuclei (%) [5]: 74% | Population Hoechst High Intensity Objects (%) [5]: 3% | Population Membrane Permeable-Phenotype (%) [5]: 8% | Population Mitochondria Different-Phenotype (%) [5]: 3% | Population Mitotic Cells (%) [5]: 13% | Population Normal (%) [5]: 96% | Population Pyknosed Nuclei (%) [5]: 8% | Population Tubulin-Different-Phenotype (%) [5]: 3% | Total Cell Count [5]: 291 | Population Apoptotic (%) [6]: 83% | Population Fragmented Nuclei (%) [6]: 18% | Population Healthy Nuclei (%) [6]: 76% | Population Hoechst High Intensity Objects (%) [6]: 4% | Population Membrane Permeable-Phenotype (%) [6]: 12% | Population Mitochondria Different-Phenotype (%) [6]: 7% | Population Mitotic Cells (%) [6]: 16% | Population Normal (%) [6]: 95% | Population Pyknosed Nuclei (%) [6]: 5% | Population Tubulin-Different-Phenotype (%) [6]: 5% | Total Cell Count [6]: 121 | Population Apoptotic (%) [7]: 58% | Population Fragmented Nuclei (%) [7]: 36% | Population Healthy Nuclei (%) [7]: 43% | Population Hoechst High Intensity Objects (%) [7]: 5% | Population Membrane Permeable-Phenotype (%) [7]: 21% | Population Mitochondria Different-Phenotype (%) [7]: 22% | Population Mitotic Cells (%) [7]: 41% | Population Normal (%) [7]: 94% | Population Pyknosed Nuclei (%) [7]: 19% | Population Tubulin-Different-Phenotype (%) [7]: 17% | Total Cell Count [7]: 210 | Population Apoptotic (%) [8]: 100% | Population Fragmented Nuclei (%) [8]: 21% | Population Healthy Nuclei (%) [8]: 70% | Population Membrane Permeable-Phenotype (%) [8]: 13% | Population Mitochondria Different-Phenotype (%) [8]: 19% | Population Mitotic Cells (%) [8]: 0% | Population Pyknosed Nuclei (%) [8]: 8% | Population Tubulin-Different-Phenotype (%) [8]: 7% | Total Cell Count [8]: 126 | Population Apoptotic (%) [9]: 84% | Population Fragmented Nuclei (%) [9]: 16% | Population Healthy Nuclei (%) [9]: 74% | Population Hoechst High Intensity Objects (%) [9]: 3% | Population Membrane Permeable-Phenotype (%) [9]: 5% | Population Mitochondria Different-Phenotype (%) [9]: 3% | Population Mitotic Cells (%) [9]: 15% | Population Normal (%) [9]: 96% | Population Pyknosed Nuclei (%) [9]: 9% | Population Tubulin-Different-Phenotype (%) [9]: 3% | Total Cell Count [9]: 425 | Population Apoptotic (%) [10]: 76% | Population Fragmented Nuclei (%) [10]: 19% | Population Healthy Nuclei (%) [10]: 69% | Population Membrane Permeable-Phenotype (%) [10]: 8% | Population Mitochondria Different-Phenotype (%) [10]: 5% | Population Mitotic Cells (%) [10]: 23% | Population Pyknosed Nuclei (%) [10]: 10% | Total Cell Count [10]: 166 | Population Apoptotic (%) [11]: 61% | Population Fragmented Nuclei (%) [11]: 35% | Population Healthy Nuclei (%) [11]: 46% | Population Hoechst High Intensity Objects (%) [11]: 4% | Population Membrane Permeable-Phenotype (%) [11]: 20% | Population Mitochondria Different-Phenotype (%) [11]: 17% | Population Mitotic Cells (%) [11]: 38% | Population Normal (%) [11]: 95% | Population Pyknosed Nuclei (%) [11]: 17% | Population Tubulin-Different-Phenotype (%) [11]: 11% | Total Cell Count [11]: 236 | Population Apoptotic (%) [12]: 85% | Population Fragmented Nuclei (%) [12]: 25% | Population Healthy Nuclei (%) [12]: 60% | Population Membrane Permeable-Phenotype (%) [12]: 12% | Population Mitochondria Different-Phenotype (%) [12]: 12% | Population Mitotic Cells (%) [12]: 14% | Population Pyknosed Nuclei (%) [12]: 14% | Population Tubulin-Different-Phenotype (%) [12]: 3% | Total Cell Count [12]: 151
